Reference: ChEMBL document CHEMBL1649230, “Aryl rhodanines specifically inhibit staphylococcal and enterococcal biofilm formation” (Antimicrob Agents Chemother, 2009)
Calls of active or inactive are those of the source. The rule behind the calls is not given here.

Key:
[1] = system: Enterococcus faecalis; assay: Antimicrobial activity against vancomycin-resistant Enterococcus faecalis isolate F317 on medical grade silicone disk assessed as inhibition of bacterial biofilm after 18 hrs by broth microdilution method; format: functional
Method in brief: (§1)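 Medical-grade silicone disks glued to 24-well plate bottoms. Compound added to a 1:100 overnight-culture inoculum (0.5× TSB, 1% glucose) at 2% DMSO final; ≥3 wells each, ~18 h at 37°C. Washed with water, heat-fixed 60°C 60 min, stained with 0.06% crystal violet, eluted with 30% acetic acid, OD600 read. Repeated ≥3 times.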

[2] = system: Enterococcus faecalis; assay: Antimicrobial activity against vancomycin-resistant Enterococcus faecalis isolate F177 on medical grade silicone disk assessed as inhibition of bacterial biofilm after 18 hrs by broth microdilution method; format: functional; method in brief: as §1
[3] = system: Staphylococcus aureus; assay: Antimicrobial activity against community acquired methicillin-resistant Staphylococcus aureus isolate 33548 assessed as inhibition of bacterial biofilm after 18 hrs by broth microdilution method; format: functional
Method in brief: (§2)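 Biofilm MBIC on tissue culture-treated polystyrene 96-well plates. Twofold dilutions, 0.2 to 100 μM final, with 2% DMSO final. Inoculum was an overnight culture diluted 1:100 (~5 × 10^6 cells/well) in 0.5× TSB plus 1% glucose, grown 18 h at 37°C. Wells washed, heat-fixed 60°C 60 min, stained with 0.06% crystal violet, OD600 read. MBIC is the lowest concentration giving ≥80% inhibition versus untreated; geometric mean of ≥3 experiments.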

[4] = system: Enterococcus faecalis; assay: Antimicrobial activity against vancomycin-resistant Enterococcus faecalis isolate F217 assessed as inhibition of bacterial biofilm after 18 hrs by broth microdilution method; format: functional; method in brief: as §2
[5] = system: Enterococcus faecalis; assay: Antimicrobial activity against vancomycin-resistant Enterococcus faecalis isolate F217 on medical grade silicone disk assessed as inhibition of bacterial biofilm after 18 hrs by broth microdilution method; format: functional; method in brief: as §1
[6] = system: Staphylococcus aureus; assay: Inhibition of […] of Staphylococcus aureus ATCC 35556 assessed as level of beta-galactosidase activity at 8 times MBIC by Miller assay; format: functional, organism-based
Method in brief: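 Stationary-phase autolysis used ATCC 35556 carrying pAJ22, inoculated 1:100 from overnight culture into TSB with 6 μg chloramphenicol/ml and varying compound. Cultures were shaken at 250 rpm, 37°C, for 96 h, sampling OD600 and cell-free supernatants over time. Released β-galactosidase in supernatants was assayed with o-nitrophenyl-β-d-galactopyranoside and reported in Miller units.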

[7] = system: Staphylococcus aureus; assay: Antimicrobial activity against Staphylococcus aureus ATCC 35556 assessed as inhibition of primary adhesion of bacterial biofilm to polystyrene surface under static condition pretreated with 4 times compound MBIC for 30 mins measured after 30 mins by fluorescence emission using BaclLight Live Dead stain; format: functional
Method in brief: (§3)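 PBS suspension of mid-log S. aureus ATCC 35556 exposed to compound in tubes for 30 min at 37°C. Cells centrifuged to remove free compound and resuspended in PBS at the original density. They were then placed on tissue culture-treated polystyrene for 30 min at 37°C. Wells washed, BacLight Live/Dead fluorescence read (ex 485, em 530 nm). Fraction adherent calculated versus untreated.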

[8] = system: Staphylococcus aureus; assay: Antimicrobial activity against Staphylococcus aureus ATCC 35556 on medical grade silicone disk assessed as inhibition of bacterial biofilm after 18 hrs by broth microdilution method; format: functional, organism-based
[9] = system: Staphylococcus aureus; assay: Antimicrobial activity against community acquired methicillin-resistant Staphylococcus aureus isolate 43349 assessed as inhibition of bacterial biofilm after 18 hrs by broth microdilution method; format: functional; method in brief: as §2
[10] = system: Staphylococcus aureus; assay: Antimicrobial activity against Staphylococcus aureus ATCC 35556 assessed as inhibition of primary adhesion of bacterial biofilm to polystyrene surface under static condition at 0.5 times MBIC after 30 mins by fluorescence emission using BaclLight Live Dead stain; format: functional, organism-based
Method in brief: (§4)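 Mid-log S. aureus ATCC 35556 (OD600 0.5) grown in TSB at 37°C, washed, resuspended in PBS. Compound added (0× to 8× MBIC, 2% DMSO). Suspension placed on tissue culture-treated polystyrene or PVC 96-well plates (eight wells per level) or silicone disks in 24-well plates (three wells). Incubated 30 min at 37°C, then washed. BacLight Live/Dead fluorescence read (ex 485, em 530 nm). Result given as fraction adherent versus untreated.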

[11] = system: Staphylococcus aureus; assay: Antimicrobial activity against Staphylococcus aureus ATCC 35556 assessed as inhibition of primary adhesion of bacterial biofilm to silicone disk surface under static condition at 4 times MBIC after 30 mins by fluorescence emission using BaclLight Live Dead stain; format: functional, organism-based; method in brief: as §4
[12] = system: Staphylococcus aureus; assay: Antimicrobial activity against Staphylococcus aureus ATCC 35556 assessed as inhibition of bacterial biofilm formation at 4 times MBIC measured after 6 hrs; format: functional, organism-based
[13] = system: Staphylococcus epidermidis; assay: Antimicrobial activity against Staphylococcus epidermidis ATCC 35984 on medical grade silicone disk assessed as inhibition of bacterial biofilm after 18 hrs by broth microdilution method; format: functional; method in brief: as §1
[14] = system: Staphylococcus aureus; assay: Effect on PNAG synthesis in Staphylococcus aureus ATCC 35556 by dot blot Western analysis; format: functional, organism-based
Method in brief: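 PNAG extracts were made from S. aureus ATCC 35556 grown with compound at 0× to 8× MBIC. Extracts were serially diluted 1:4, spotted onto nitrocellulose and probed with WGA-HRP, detected by chemiluminescent substrate on film. A PNAG-defective Δica::Tc strain extract served as the specificity control.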

[15] = system: Staphylococcus aureus; assay: Antimicrobial activity against Staphylococcus aureus ATCC 35556 assessed as inhibition of bacterial biofilm formation at 4 times MBIC measured after 4 hrs; format: functional, organism-based
[16] = system: Staphylococcus epidermidis; assay: Antimicrobial activity against methicillin-resistant Staphylococcus epidermidis GTC 18972 assessed as inhibition of bacterial biofilm after 18 hrs by broth microdilution method; format: functional; method in brief: as §2
[17] = system: Staphylococcus aureus; assay: Antimicrobial activity against Staphylococcus aureus ATCC 35556 assessed as inhibition of primary adhesion of bacterial biofilm to silicone disk surface under shaking condition at 4 times MBIC after 30 mins by fluorescence emission using BaclLight Live Dead stain; format: functional, organism-based
[18] = system: Staphylococcus aureus; assay: Antimicrobial activity against Staphylococcus aureus ATCC 35556 assessed as effect on protein synthesis at 15 ug/ml; format: functional, organism-based
[19] = system: Staphylococcus aureus; assay: Antimicrobial activity against Staphylococcus aureus ATCC 35556 assessed as inhibition of planktonic cell growth at 8 times MBIC; format: functional, organism-based
[20] = system: Staphylococcus aureus; assay: Antimicrobial activity against Staphylococcus aureus ATCC 35556 assessed as inhibition of primary adhesion of bacterial biofilm to polystyrene surface under static condition pretreated with compound MBIC for 30 mins measured after 30 mins by fluorescence emission using BaclLight Live Dead stain; format: functional; method in brief: as §3
[21] = system: Staphylococcus aureus; assay: Antimicrobial activity against Staphylococcus aureus ATCC 35556 assessed as inhibition of primary adhesion of bacterial biofilm to silicone disk under static condition at MBIC after 30 mins by fluorescence emission using BaclLight Live Dead stain; format: functional, organism-based; method in brief: as §4
[22] = system: Staphylococcus aureus; assay: Antimicrobial activity against Staphylococcus aureus ATCC 35556 assessed as inhibition of primary adhesion of bacterial biofilm to PVC surface under static condition at 4 times MBIC after 30 mins by fluorescence emission using BaclLight Live Dead stain; format: functional, organism-based; method in brief: as §4
[23] = system: Staphylococcus aureus; assay: Antimicrobial activity against community acquired methicillin-resistant Staphylococcus aureus isolate 35392 assessed as inhibition of bacterial biofilm after 18 hrs by broth microdilution method; format: functional; method in brief: as §2
[24] = system: Enterococcus faecalis; assay: Antimicrobial activity against vancomycin-resistant Enterococcus faecalis isolate F177 assessed as inhibition of bacterial biofilm after 18 hrs by broth microdilution method; format: functional; method in brief: as §2
[25] = system: Staphylococcus aureus; assay: Antimicrobial activity against community acquired methicillin-resistant Staphylococcus aureus isolate 27687 assessed as inhibition of bacterial biofilm after 18 hrs by broth microdilution method; format: functional; method in brief: as §2
[26] = system: Enterococcus faecalis; assay: Antimicrobial activity against Enterococcus faecalis ATCC 51299 on medical grade silicone disk assessed as inhibition of bacterial biofilm after 18 hrs by broth microdilution method; format: functional

In the case of CCOc1cc(/C=C2\SC(=S)N(c3cccc(F)c3)C2=O)ccc1O, the MBIC90 [1] is reported as “>=100 uM”, the MBIC90 [2] is reported as “>=100 uM” and the MBIC [3] is reported as 35.4 µM. The MBIC [4] was 29.7 µM and the MBIC90 [5] was “>=100 uM”.
In the case of CCOc1cc(/C=C2\SC(=S)N(c3ccc(F)cc3)C2=O)ccc1O, the inhibition [6] is reported as “inactive”, the “inhibition (INH)” value [7] is reported as “>=80%” and the Activity [8] is reported as “Dose-dependent effect”. For the same compound, the MBIC [9] was 35.4 µM, the inhibition [10] was “Active” and the MBIC90 [1] was “>=100 uM”. The MBIC90 [2] was “>=100 uM”, the inhibition [11] was “Active” and the inhibition [12] was “Active”. For the same compound, the MBIC90 [13] was 42 µM, the inhibition [14] was “inactive” and the inhibition [15] was “Active”. The MBIC [16] was 21 µM, the MBIC [4] was 12.5 µM and the inhibition [17] was “Active”. The inhibition [18] was “inactive”, the inhibition [19] was “inactive” and the “inhibition (INH)” value [20] was “>=80%”. The inhibition [21] was “Active”, the inhibition [22] was “Active” and the MBIC90 [5] was “>=100 uM”.
With CCOc1cc(/C=C2\SC(=S)N(c3cccnc3)C2=O)ccc1O the “inhibition (INH)” value [7] was “>=80%”, the inhibition [10] was “Active” and the inhibition [11] was “Active”. For the same compound, the MBIC [23] was 25 µM, the inhibition [18] was “inactive” and the “inhibition (INH)” value [20] was “>=80%”. For the same compound, the inhibition [21] was “Active”, the inhibition [22] was “Active” and the MBIC [24] was 19.8 µM.
With C=CCOc1cc(/C=C2\SC(=S)N(c3ccc(F)cc3)C2=O)ccc1O the MBIC [23] was 39.7 µM, the MBIC [3] was 31.5 µM and the MBIC [25] was 50 µM. It also gave an MBIC90 [26] of 100 µM.
